The RNAGym collection of RNA variant scans (doi:10.1126/science.aae0568)
Variants at the floor of the assay were thinned out.

B1: tRNA (parent)
chain: GUUCCGUUGGCGUAAUGGUAACGCGUCUCCCUCCUAAGGAGAAGACUGCGGGUUCGAGUCCCGUACGGAACG

Variants of: B1
Assay: yeast fitness relative to wild type (ratio to wild type); higher = fitter; tRNA-Arg(CCU), competitive growth, 37 C, YPD
Procedure, shortened: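 A pool of Saccharomyces cerevisiae strains, each with a tRNA-Arg(CCU) gene variant at the native genomic locus, was competed in YPD at 37°C for 24 hours across six parallel replicates. The variants had been chemically synthesised at a 3% per-site mutation rate over 69 sites, and gene amplicons before and after competition were read by 100-nucleotide paired-end sequencing. Darwinian fitness relative to wild type rested on changes in genotype frequencies. Genotypes required ≥ 100 starting reads, and estimates < 0.5 were set to 0.5.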

Variant	yeast fitness
U7C U26C U53A	≤ 0.5
U7C U19C C34U G52A U59A	0.678
U7G A15C A45C	0.565
U7G A37U C46G	≤ 0.5
U7C G18A C31A U59A	≤ 0.5
U7C G67A A69C	0.534
U7G A21C G39C C49A G51A	≤ 0.5
U7C U32C G58A A70C	≤ 0.5
U7G A20G A21G G38C G50C	≤ 0.5
U7G A36C G67A	≤ 0.5
U7C U64G A69C	0.603
U7G A21C G44C G58C	≤ 0.5
U7C G58A G67A	0.62
U7G A36G A45U	≤ 0.5
U7C G41A A42C G50C C62G	≤ 0.5
U7G A15G C61U G67A	≤ 0.5
U7C U64A G68U	≤ 0.5
U7C U54C C55G	0.655
U7G A14U U53A	0.554
U7G A40U G63A	0.66
U7G A20C A42C	≤ 0.5

Variant	yeast fitness
U7C G25C	0.822
U7C G25A	1.04
U7G A37U A65G	0.699
U7C U13G C30U A65U	0.619
U7G A21C G50A U64C	≤ 0.5
U7C U32A U53A	0.576
U7C G52A	0.69
U7C G38C C49A A70C	≤ 0.5
U7C U47C	0.895
U7C U47C C62G	≤ 0.5
U7G A15C G44A	≤ 0.5
U7C U28A C34U C61U	≤ 0.5
U7C G39C U47A G58A G63A	≤ 0.5
U7C U8C A21U A36U A37C	≤ 0.5
U7C U32C	0.776
U7G A42C G44C G67C	≤ 0.5
U7G A21C G56A	≤ 0.5
U7C G17C U19C C24G G48C G51C U53C A57U C66U	0.575
U7C U8G	0.697
U7C U8C	0.976
U7C U47G U59A C66A A70C	≤ 0.5

Variant	yeast fitness
U7G A14G U35G A43G C55U U59A	≤ 0.5
U7G A20G U47A C61A	0.597
U7C G51C	0.6
U7C G51A	0.856
U7G A14G	0.911
U7G A14C	0.532
U7C G58C	0.781
U7C G58A	1.06
U7C G50A	0.684
U7C U16C C29U	≤ 0.5
U7C G63A	0.856
U7C U8C U26G	≤ 0.5
U7C G56U A65U G68C	≤ 0.5
U7C G50C A70G	≤ 0.5
U7C G25A U47C U64G G68C	≤ 0.5
U7G A21C U26C G44C	≤ 0.5
U7C U19A C29A	≤ 0.5
U7C G41A A42C	0.543
U7C U32C U53C	0.536
U7C U16A C24G G41C	≤ 0.5
U7C G18A U35A A43U U54C A65G	≤ 0.5

Variant	yeast fitness
U7C U59G C60A G68U	≤ 0.5
U7G A20G A70G	0.615
U7G A42C C62U	0.651
U7C U26G A57U C66U	≤ 0.5
U7G A15G C27U G68A	≤ 0.5
U7G A40C	0.807
U7G A15G U19C A21G G41A C55A G63C	≤ 0.5
U7G A21C G44C C66U	≤ 0.5
U7G A15C G38C	≤ 0.5
U7C U16G A20G U26C C49G	≤ 0.5
U7G A14G C22U G38A	0.534
U7C G67C	0.951
U7C G44A C46U A69C	0.698
U7G A21C G51A	≤ 0.5
U7C U26C A36G A42G G48C A65C	≤ 0.5
U7C U26A U54C	≤ 0.5
U7G A15G U19C A21G G41A C55A	0.575
U7G A15C C24U U32C A43G G51A U54C G67C	≤ 0.5
U7C U28A G48C A69U A70U	≤ 0.5
U7C G39C C46U C49U G56A G68C	≤ 0.5
